Variants at the floor of the assay were thinned out.
B1: tRNA (parent)
chain: GUUCCGUUGGCGUAAUGGUAACGCGUCUCCCUCCUAAGGAGAAGACUGCGGGUUCGAGUCCCGUACGGAACG

Variants of: B1
Assay: yeast fitness relative to wild type (ratio to wild type); higher = fitter; tRNA-Arg(CCU), competitive growth, 37 C, YPD
Outline: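 Amplicons of the tRNA-Arg(CCU) gene were sequenced, 100-nucleotide paired-end, from the start population and from each end population of a pooled yeast competition. The competition, in six parallel replicates, lasted 24 hours in YPD at 37°C. Fitness relative to wild type was calculated from changes in genotype frequencies. Genotypes had to have ≥ 100 starting reads, and estimates < 0.5 were set to 0.5.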

| Variant | yeast fitness |
| --- | --- |
| C24U A57U | 0.641 |
| C24U A57C | 0.601 |
| C24U C29G G38C A42C | ≤ 0.5 |
| C24G G44C C66U | ≤ 0.5 |
| C24G G50C G68C | 0.629 |
| C24U C29G C33U A57G | ≤ 0.5 |
| C24G G44A C55U | ≤ 0.5 |
| C24U C49G G56C G58A | 0.57 |
| C24U C31A A57C | 0.704 |
| C24U C27U A40G G44A G50C | ≤ 0.5 |
| C24G G38C G50C | ≤ 0.5 |
| C24U A57G C61G | ≤ 0.5 |
| C24U C55G C61G | ≤ 0.5 |
| C24G U26A A45C | ≤ 0.5 |
| C24U C29A U32A C46G A70U | ≤ 0.5 |
| C24U C31A C33A C34U C46A | ≤ 0.5 |
| C24U C29U A36C A42U A57U | 0.518 |
| C24U C31A C34U | ≤ 0.5 |
| C24U C33G U53C C55U A70G | ≤ 0.5 |
| C24G U47G U53C | 0.713 |
| C24U A37C G58A | 0.513 |

| Variant | yeast fitness |
| --- | --- |
| C24G C33U U59C | ≤ 0.5 |
| C24G C33U A37U G38A | ≤ 0.5 |
| C24G G25A C66U | 0.561 |
| C24G U26C C31U U54C | 0.934 |
| C24U A42U | 0.875 |
| C24U A42G | 0.956 |
| C24G C46G G48A C55U U64A A69C | 0.5 |
| C24G C46G C66U | ≤ 0.5 |
| C24U C49G G56C | ≤ 0.5 |
| C24U C29U C49U G51U | ≤ 0.5 |
| C24G G39C | 0.608 |
| C24U C34G A45U G68C | ≤ 0.5 |
| C24U C29U A42G C55U | ≤ 0.5 |
| C24G C66U | 0.533 |
| C24G C66G | 0.691 |
| C24U C60G A65U | ≤ 0.5 |
| C24U A42U G52C G63A | ≤ 0.5 |
| C24U | 0.983 |
| C24G U35C | ≤ 0.5 |
| C24U C34U A69C | 0.502 |
| C24G U35C C49U C61G | 0.54 |

| Variant | yeast fitness |
| --- | --- |
| C24U C49U A65U | 0.577 |
| C24U C46U A70U | 0.75 |
| C24U C31G C34G A43U G68C A69G | ≤ 0.5 |
| C24U A43G A69U | 0.819 |
| C24G C33U | 0.646 |
| C24G C33U A43G | ≤ 0.5 |
| C24U A43U C55G | 0.588 |
| C24G G58A | 0.675 |
| C24G G58C | 0.573 |
| C24G U26A A37G G48A | ≤ 0.5 |
| C24U A45G A65G | 0.757 |
| C24U C30U G58C A70G | ≤ 0.5 |
| C24U C29G C60U C66U | ≤ 0.5 |
| C24U C30A | 0.898 |
| C24U C30G | 0.836 |
| C24U A69C A70C | 0.536 |
| C24G G39C C61U C66U | ≤ 0.5 |
| C24G U47A C55G | 0.847 |
| C24U C34U G58A | ≤ 0.5 |
| C24G G38C C46A U53C C61G | ≤ 0.5 |
| C24G G25A C34A C46G | ≤ 0.5 |

| Variant | yeast fitness |
| --- | --- |
| C24U C27A U53A C66U | ≤ 0.5 |
| C24G G25A A65G | 0.609 |
| C24G C33G U53C C55U A70G | 0.57 |
| C24U C33G C34U | 0.672 |
| C24U C29U C31G | 0.806 |
| C24G G25C C27A U59A C62A | ≤ 0.5 |
| C24U C49U U64A | ≤ 0.5 |
| C24U C27G U59A A70G | ≤ 0.5 |
| C24G U32A A42C A65U | ≤ 0.5 |
| C24G U32A A43G G50A | ≤ 0.5 |
| C24G G39C A45G U54A | ≤ 0.5 |
| C24U C27U G50C | ≤ 0.5 |
| C24U C33U C46U C49A C62U A69U | ≤ 0.5 |
| C24G U28C U54A | ≤ 0.5 |
| C24G U53G C60A | ≤ 0.5 |
| C24U C55A U59G A65C | ≤ 0.5 |
| C24G C60U G68A | 0.789 |
| C24G U53A | 0.533 |
| C24U C31A C49U A57C | ≤ 0.5 |
| C24U A43C C49U G51U | ≤ 0.5 |

— the RNAGym collection of RNA variant scans (doi:10.1126/science.aae0568)
